The source of these data is ChEMBL document CHEMBL1133118 (J Med Chem, 2000).

Assay [1] concerns the target T1, Adenosine receptor A3 (Homo sapiens) (UniProt P0DMS8).
T1 sequence (whole entry): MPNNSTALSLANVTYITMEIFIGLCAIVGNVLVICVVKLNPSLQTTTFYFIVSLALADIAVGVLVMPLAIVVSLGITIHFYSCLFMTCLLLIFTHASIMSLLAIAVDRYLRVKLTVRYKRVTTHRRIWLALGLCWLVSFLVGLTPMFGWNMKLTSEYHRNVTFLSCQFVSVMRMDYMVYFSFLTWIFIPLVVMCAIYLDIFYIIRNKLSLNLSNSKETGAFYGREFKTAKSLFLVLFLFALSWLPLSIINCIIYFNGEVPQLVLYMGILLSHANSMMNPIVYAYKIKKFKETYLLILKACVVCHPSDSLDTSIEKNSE
In words: Percent reversal of 100 nM IB-MECA-inhibited cAMP accumulation in CHO cells expressing human adenosine A3 receptor at 1 uM; range 26-54. Format: functional, cell-based. The essentials: (§1)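 CHO cells stably expressing human A3 receptor; membranes in 50 mM Tris HCl, 10 mM MgCl2, 1 mM EDTA pH 7.4 with 5 μM GTP, 0.5 mM […] and 2.0 IU/mL adenosine deaminase. Preincubated 10 min at 37 °C, then IB-MECA (100 nM) and/or antagonist with 1 mM ATP and 10 μM forskolin for 10 min. Boiled 2 min. cAMP read by [3H]cAMP competition with adrenal binding protein.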
In general terms: Cyclic AMP is a second messenger, typically raised through Gs and lowered through Gi signalling.

Assay [2] has as its target Adenosine receptors; A2b & A3 (Homo sapiens) (UniProt P29275+P0DMS8). In words: Ratio of binding affinity of human A2B receptor to that of human A3 receptor. The assay is classed as protein assay. The essentials:
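Ki ratio, n=3-6, 6–8 concentrations. A2B in HEK-293 membranes (20 μg): 40 nM [3H]DPCPX, 50 mM Tris HCl, 10 mM MgCl2, 1 mM EDTA, 0.1 mM benzamidine pH 7.4, 2 IU/mL adenosine deaminase, 60 min at 25 °C, nonspecific with 100 μM NECA. A3 in CHO membranes (50 μg): 1 nM [3H]MRE3008-F20, 120 min at 4 °C.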

Assay [3] has as its target T2, Adenosine receptor A1 (Homo sapiens, UniProt P30542).
T2 sequence (P30542 whole entry): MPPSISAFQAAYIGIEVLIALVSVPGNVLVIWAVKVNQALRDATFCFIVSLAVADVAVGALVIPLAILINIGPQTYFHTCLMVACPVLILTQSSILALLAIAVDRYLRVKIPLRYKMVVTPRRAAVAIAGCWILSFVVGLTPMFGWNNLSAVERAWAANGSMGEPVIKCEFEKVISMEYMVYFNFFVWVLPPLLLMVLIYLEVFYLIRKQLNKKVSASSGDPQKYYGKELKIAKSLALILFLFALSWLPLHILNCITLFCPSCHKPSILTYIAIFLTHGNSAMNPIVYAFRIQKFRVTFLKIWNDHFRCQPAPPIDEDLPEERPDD
As to the kind of experiment: Displacement of [3H]DPCPX from human adenosine A1 receptor expressed in CHO cells; range 329-375. Format: cell-based.

The target of assay [4] is T3, Adenosine receptor A2b (Homo sapiens, UniProt P29275).
T3 sequence (P29275 whole entry): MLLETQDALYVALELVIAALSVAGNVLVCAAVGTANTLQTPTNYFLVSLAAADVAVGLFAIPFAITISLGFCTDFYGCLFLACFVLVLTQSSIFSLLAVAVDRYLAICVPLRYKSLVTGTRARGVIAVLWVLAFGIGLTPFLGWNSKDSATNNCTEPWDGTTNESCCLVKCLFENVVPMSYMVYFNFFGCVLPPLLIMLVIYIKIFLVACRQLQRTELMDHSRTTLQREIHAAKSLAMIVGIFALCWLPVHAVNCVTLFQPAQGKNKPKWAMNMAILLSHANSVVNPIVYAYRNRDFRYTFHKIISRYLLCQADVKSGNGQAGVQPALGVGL
In words: Displacement of [3H]DPCPX from Adenosine A2b receptor expressed in […]; range 70-94. The assay is classed as cell-based. A general note: Loss of bound radioactivity is the signal in a displacement assay; it reports binding, not function.

Assay [5] has as its target T4, Adenosine receptor A3 (Homo sapiens, UniProt P0DMS8).
T4 sequence (P0DMS8 whole entry): T1 sequence (whole entry)
In words: Displacement of [3H]MRE3008-F20 from human adenosine A3 receptor expressed in CHO cells; range 50-61. The assay is classed as cell-based.

Assay [6] has as its target Adenosine receptors; A1 & A3 (Homo sapiens) (UniProt P30542+P0DMS8). As to the kind of experiment: Ratio of binding affinity of human A1 receptor to that of human A3 receptor. Format: protein assay. The method, boiled down:
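Ki ratio from displacement in CHO membranes, 6–8 concentrations, n=3-6, filtration counting. A1: 1 nM [3H]DPCPX, 50 μg protein, 120 min at 25 °C, nonspecific with 10 μM CHA. A3: 1 nM [3H]MRE3008-F20, 50 μg protein, Tris/10 mM MgCl2 pH 7.4, 120 min at 4 °C, nonspecific with 1 μM MRE3008-F20.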

The target in assay [7] is T5, Adenosine receptor A2a (Homo sapiens, UniProt P29274). In words: Displacement of [3H]-SCH- 58261 from human adenosine A2A receptor expressed in CHO cells; range 85-140. Format: cell-based.
The target of assay [8] is T2, Adenosine receptor A1. In words: Displacement of [3H]DPCPX from human adenosine A1 receptor expressed in CHO cells; range 365-550. The assay is classed as cell-based.
The target of assay [9] is T3, Adenosine receptor A2b. In words: Displacement of [3H]DPCPX from Adenosine A2b receptor expressed in […]; range 332-369. Format: cell-based.
For assay [10], the target named is T4, Adenosine receptor A3. In words: Inhibition of cAMP accumulation in CHO cells expressing human A3 adenosine receptor. The assay is classed as functional, cell-based.
For assay [11], the target named is T1, Adenosine receptor A3 (Homo sapiens). The note with it: CHO, 1 uM.
Assay [12] concerns the target T4, Adenosine receptor A3. In words: Displacement of [3H]MRE3008-F20 from human adenosine A3 receptor expressed in CHO cells; range 0.08-0.27. Format: cell-based.
Assay [13] deals with T5, Adenosine receptor A2a. In words: Displacement of [3H]-SCH- 58261 from human adenosine A2A receptor expressed in CHO cells; range 484-558. The assay is classed as cell-based. The essentials: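 Membranes from CHO cells stably expressing human A2A receptor, grown in DMEM/F12 without nucleosides, resuspended in 50 mM Tris HCl, 10 mM MgCl2, pH 7.4; 50 μg protein/assay. Competition with [3H]SCH 58261 at 6–8 or more compound concentrations, 60 min at 25 °C; nonspecific binding with 50 μM NECA. Filtration on GF/B filters, scintillation counting; n=3-6.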

The target in assay [14] is T1, Adenosine receptor A3 (Homo sapiens). As to the kind of experiment: Percentage of blockade by 1 uM of the inhibition by 100 nM IB-MECA-inhibited cAMP accumulation in CHO cells expressing human adenosine A3 receptor. Format: functional, cell-based. The method, boiled down: as §1
The target of assay [15] is T4, Adenosine receptor A3. As to the kind of experiment: biochemical.
Assay [16] addresses T5, Adenosine receptor A2a. In words: Displacement of [3H]-SCH- 58261 from human adenosine A2A receptor expressed in CHO cells; range 1.90-3.37. The assay is classed as cell-based.
Assay [17] addresses T3, Adenosine receptor A2b. As to the kind of experiment: Displacement of [3H]DPCPX from Adenosine A2b receptor expressed in CHO cells; range 35-45. The assay is classed as cell-based. The note with it: in the assay text read “HEK-293 cells” for “CHO cells”. The method, boiled down:
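Human recombinant A2B receptor was expressed in HEK-293 cell membranes (20 μg protein). Incubated with 40 nM [3H]DPCPX in 50 mM Tris HCl, 10 mM MgCl2, 1 mM EDTA, 0.1 mM benzamidine, pH 7.4, with 2 IU/mL adenosine deaminase, at least 6–8 test concentrations, 60 min, 25 °C. Nonspecific binding was taken with 100 μM NECA; n=3-6.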

Assay [18] has as its target T4, Adenosine receptor A3. In words: biochemical. This is another data set of the same source.
Assay [19] has as its target T2, Adenosine receptor A1. As to the kind of experiment: Displacement of [3H]DPCPX from human adenosine A1 receptor expressed in CHO cells; range 179-317. Format: cell-based.
Assay [20] deals with T5, Adenosine receptor A2a. As to the kind of experiment: Displacement of [3H]-SCH- 58261 from human adenosine A2A receptor expressed in CHO cells; range 218-283. Format: cell-based.
Assay [21] concerns the target T3, Adenosine receptor A2b. In words: Tested for inhibitory activity against Adenosine A2b receptor by displacement of [3H]DPCPX expressed in […]; value ranges from 61-80. Format: cell-based.
The target in assay [22] is T3, Adenosine receptor A2b. As to the kind of experiment: Displacement of [3H]DPCPX from Adenosine A2b receptor expressed in […]; range 1637-2582. The assay is classed as cell-based.

T5 sequence (P29274 whole entry): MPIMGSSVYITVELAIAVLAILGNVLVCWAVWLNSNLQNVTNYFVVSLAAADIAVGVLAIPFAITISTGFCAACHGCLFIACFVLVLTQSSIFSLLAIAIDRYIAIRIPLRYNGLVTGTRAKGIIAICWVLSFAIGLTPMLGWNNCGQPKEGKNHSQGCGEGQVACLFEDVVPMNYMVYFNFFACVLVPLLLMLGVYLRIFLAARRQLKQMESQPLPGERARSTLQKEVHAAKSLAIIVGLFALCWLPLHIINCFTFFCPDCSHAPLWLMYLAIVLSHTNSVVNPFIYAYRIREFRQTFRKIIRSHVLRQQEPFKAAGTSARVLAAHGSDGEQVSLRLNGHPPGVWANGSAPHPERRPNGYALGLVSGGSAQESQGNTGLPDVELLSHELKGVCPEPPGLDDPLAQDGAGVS

A word on the inhibition: it is the percentage by which the read-out fell short of the control. As a reminder, the Ki is the equilibrium dissociation constant of an inhibitor or competing ligand from its target. High values mean weaker binding, low ones tighter binding. With `CC(C)=CCn1cc2c(nc(NC(=O)Nc3cccc(Cl)c3)n3nc(-c4ccco4)nc23)n1`, in assay [1], the inhibition came out at 38%. Besides, the Ratio in assay [2] is 1.47; in assay [6], 6.4. Besides, the inhibition constant Ki turned out to be 352 nM in assay [3], 81 nM in assay [4], 55 nM in [5] and 110 nM in assay [7].

As a reminder, the IC50 is the concentration that gives 50% inhibition. Higher therefore signals weaker potency in that assay. For the molecule `COc1ccc(NC(=O)Nc2nc3n[nH]cc3c3nc(-c4ccco4)nn23)cc1`, the Ki was 448 nM in assay [8], 350 nM in assay [9], 0.14 nM in assay [12] and 520 nM in assay [13]. Further, the Ratio in assay [2] turned out to be 2500; in assay [6], 3200. The molecule also came in with an IC50 in [10] of 1.8 nM. In addition, the inhibition in assay [11] was 98%.

As to `CCCn1cc2c(nc(N)n3nc(-c4ccco4)nc23)n1`, the Ratio in assay [2] stood at 0.095; in assay [6], 0.024. The same molecule registered an inhibition in [14] of 23%. Besides, the inhibitory constant (Ki) in [15] came to 408 nM; in assay [16] it was 2.51 nM; in assay [17] it was 39 nM.

For the molecule `O=C(Nc1cccc(Cl)c1)Nc1nc2n[nH]cc2c2nc(-c3ccco3)nn12`, the results for the Ratio in assay [2] and in [6] were 140 and 476, respectively. In addition, the inhibition constant Ki in [18] was 0.5 nM; in assay [19], 238 nM; in [20], 248 nM; in assay [21], 70 nM. In addition, the 50% inhibitory concentration (IC50) in assay [10] came to 5.3 nM. Moreover, the inhibition in [11] was 88%.

`CCCn1cc2c(nc(NC(=O)Nc3ccc(OC)cc3)n3nc(-c4ccco4)nc23)n1`: the Ki in assay [22] came out at 2060 nM. This lies in the single-digit micromolar range.
